ChEMBL document CHEMBL1155370, “Discovery and initial SAR of pyrimidin-4-yl-1H-imidazole derivatives with antiproliferative activity against melanoma cell lines” (Bioorg Med Chem Lett, 2010)
The source made the active and inactive calls. The calls are words filed in the database; no cut-off is given here.

What was measured:
[1] = (§1) Growth inhibition of human WM3629 cells by MTT assay; type: functional
Procedure, shortened: (§2)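 WM3629 cells kept in Tu2% medium. They were seeded at 5×10^3 cells/well, rested 24 h, then exposed to a 12-point three-fold serial dilution. GI50 was taken from an MTT reduction assay read at 590 nm.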

[2] = (§3) Growth inhibition of human A375P cells by MTT assay; type: functional
Procedure, shortened: (§4)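 A375P cells grown in DMEM with 10% FBS and 1% penicillin/streptomycin at 37 °C in 5% CO2. Cells were detached with trypsin-EDTA, seeded at 5×10^3 cells/well and left 24 h. They were then treated with a 12-point three-fold serial dilution. Viability was read by MTT reduction assay as absorbance at 590 nm.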

[3] = Selectivity ratio of GI50 for human WM3629 cells to GI50 for human A375P cells; type: functional
A375P = assay: as §3; type: functional; procedure, shortened: as §4
[4] = target: BDNF/NT-3 growth factors receptor (Homo sapiens) (UniProt Q16620); assay: Inhibition of TrkB at 10 uM
Procedure, shortened: (§5)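 Single-dose panel screen across 30 kinases at 10 µM, run in duplicate; % inhibition reported.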

[5] = target: RAF proto-oncogene serine/threonine-protein kinase (Homo sapiens) (UniProt P04049); assay: Inhibition of cRAF at 10 uM; procedure, shortened: as §5
[6] = target: Myotonin-protein kinase (Homo sapiens) (UniProt Q09013); assay: Inhibition of DMPK at 10 uM; procedure, shortened: as §5
[7] = target: RAC-alpha serine/threonine-protein kinase (Homo sapiens) (UniProt P31749); assay: Inhibition of AKT1 at 10 uM; procedure, shortened: as §5
[8] = target: Serine/threonine-protein kinase PAK 4 (Homo sapiens) (UniProt O96013); assay: Inhibition of PAK4 at 10 uM; procedure, shortened: as §5
[9] = target: Proto-oncogene tyrosine-protein kinase Src (Homo sapiens) (UniProt P12931); assay: Inhibition of c-Src at 10 uM; procedure, shortened: as §5
[10] = target: DNA-dependent protein kinase catalytic subunit (Homo sapiens) (UniProt P78527); assay: Inhibition of DNA-PK at 10 uM; procedure, shortened: as §5
[11] = target: Cyclin-dependent kinase 5/CDK5 activator 1 (Homo sapiens) (UniProt Q00535+Q15078); assay: Inhibition of CDK5/p25 at 10 uM; type: protein-complex assay; procedure, shortened: as §5
[12] = target: Tyrosine-protein kinase JAK3 (Homo sapiens) (UniProt P52333); assay: Inhibition of JAK3 at 10 uM; procedure, shortened: as §5
[13] = target: Cyclin-dependent kinase 2/cyclin E1 (Homo sapiens) (UniProt P24864+P24941); assay: Inhibition of CDK2/cyclin E at 10 uM; type: protein-complex assay; procedure, shortened: as §5
[14] = target: Focal adhesion kinase 1 (Homo sapiens) (UniProt Q05397); assay: Inhibition of human FAK at 10 uM; procedure, shortened: as §5
[15] = target: Protein kinase C alpha type (Homo sapiens) (UniProt P17252); assay: Inhibition of PKCalpha at 10 uM; procedure, shortened: as §5
[16] = target: Dual specificity mitogen-activated protein kinase kinase 1 (Homo sapiens) (UniProt Q02750); assay: Inhibition of MEK1 at 10 uM; procedure, shortened: as §5
[17] = target: Insulin-like growth factor 1 receptor (Homo sapiens) (UniProt P08069); assay: Inhibition of IGF1R at 10 uM; procedure, shortened: as §5
[18] = target: Ribosomal protein S6 kinase beta-1 (Homo sapiens) (UniProt P23443); assay: Inhibition of p70S6K at 10 uM; procedure, shortened: as §5
[19] = target: Proto-oncogene tyrosine-protein kinase ROS (Homo sapiens) (UniProt P08922); assay: Inhibition of ROS at 10 uM; procedure, shortened: as §5
[20] = target: Macrophage-stimulating protein receptor (Homo sapiens) (UniProt Q04912); assay: Inhibition of RON at 10 uM; procedure, shortened: as §5
[21] = target: Glycogen synthase kinase-3 beta (Homo sapiens) (UniProt P49841); assay: Inhibition of GSK3-beta at 10 uM; procedure, shortened: as §5
[22] = target: Receptor-type tyrosine-protein kinase FLT3 (Homo sapiens) (UniProt P36888); assay: Inhibition of human FLT3 at 10 uM; procedure, shortened: as §5
[23] = target: Mitogen-activated protein kinase 1 (Homo sapiens) (UniProt P28482); assay: Inhibition of ERK2 at 10 uM; procedure, shortened: as §5
[24] = target: Cyclin-dependent kinase 1/cyclin B1 (Homo sapiens) (UniProt P06493+P14635); assay: Inhibition of CDK1/cyclin B at 10 uM; type: protein-complex assay; procedure, shortened: as §5
[25] = target: Epidermal growth factor receptor (Homo sapiens) (UniProt P00533); assay: Inhibition of EGFR at 10 uM; procedure, shortened: as §5
[26] = target: Serine/threonine-protein kinase Chk1 (Homo sapiens) (UniProt O14757); assay: Inhibition of CHK1 at 10 uM; procedure, shortened: as §5
[27] = target: Mitogen-activated protein kinase 14 (Homo sapiens) (UniProt Q16539); assay: Inhibition of p38alpha at 10 uM; procedure, shortened: as §5
[28] = target: Serine/threonine-protein kinase mTOR (Homo sapiens) (UniProt P42345); assay: Inhibition of mTOR at 10 uM; procedure, shortened: as §5
[29] = target: ALK tyrosine kinase receptor (Homo sapiens) (UniProt Q9UM73); assay: Inhibition of ALK at 10 uM; procedure, shortened: as §5
[30] = target: Mitogen-activated protein kinase 8 (Homo sapiens) (UniProt P45983); assay: Inhibition of JNK1 at 10 uM; procedure, shortened: as §5
[31] = target: Tyrosine-protein kinase SYK (Homo sapiens) (UniProt P43405); assay: Inhibition of SYK at 10 uM; procedure, shortened: as §5
[32] = target: Tyrosine-protein kinase Lyn (Homo sapiens) (UniProt P07948); assay: Inhibition of LYN at 10 uM; procedure, shortened: as §5
[33] = Inhibition of PKA at 10 uM
Procedure, shortened: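 Single-concentration screen at 10 µM within a 30-kinase panel, run in duplicate; read-out is percent inhibition of kinase activity.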

WM3629 = assay: as §1; type: functional; procedure, shortened: as §2
[34] = Growth inhibition of human A375P cells at 8.05 uM by MTT assay relative to total growth; type: functional; conditions: read-out: GI
[35] = Growth inhibition of human A375P cells at 164 uM by MTT assay relative to total growth; type: functional; conditions: read-out: GI

ALK tyrosine kinase receptor (Homo sapiens), sequence (Q9UM73 19-1620 limits assumed): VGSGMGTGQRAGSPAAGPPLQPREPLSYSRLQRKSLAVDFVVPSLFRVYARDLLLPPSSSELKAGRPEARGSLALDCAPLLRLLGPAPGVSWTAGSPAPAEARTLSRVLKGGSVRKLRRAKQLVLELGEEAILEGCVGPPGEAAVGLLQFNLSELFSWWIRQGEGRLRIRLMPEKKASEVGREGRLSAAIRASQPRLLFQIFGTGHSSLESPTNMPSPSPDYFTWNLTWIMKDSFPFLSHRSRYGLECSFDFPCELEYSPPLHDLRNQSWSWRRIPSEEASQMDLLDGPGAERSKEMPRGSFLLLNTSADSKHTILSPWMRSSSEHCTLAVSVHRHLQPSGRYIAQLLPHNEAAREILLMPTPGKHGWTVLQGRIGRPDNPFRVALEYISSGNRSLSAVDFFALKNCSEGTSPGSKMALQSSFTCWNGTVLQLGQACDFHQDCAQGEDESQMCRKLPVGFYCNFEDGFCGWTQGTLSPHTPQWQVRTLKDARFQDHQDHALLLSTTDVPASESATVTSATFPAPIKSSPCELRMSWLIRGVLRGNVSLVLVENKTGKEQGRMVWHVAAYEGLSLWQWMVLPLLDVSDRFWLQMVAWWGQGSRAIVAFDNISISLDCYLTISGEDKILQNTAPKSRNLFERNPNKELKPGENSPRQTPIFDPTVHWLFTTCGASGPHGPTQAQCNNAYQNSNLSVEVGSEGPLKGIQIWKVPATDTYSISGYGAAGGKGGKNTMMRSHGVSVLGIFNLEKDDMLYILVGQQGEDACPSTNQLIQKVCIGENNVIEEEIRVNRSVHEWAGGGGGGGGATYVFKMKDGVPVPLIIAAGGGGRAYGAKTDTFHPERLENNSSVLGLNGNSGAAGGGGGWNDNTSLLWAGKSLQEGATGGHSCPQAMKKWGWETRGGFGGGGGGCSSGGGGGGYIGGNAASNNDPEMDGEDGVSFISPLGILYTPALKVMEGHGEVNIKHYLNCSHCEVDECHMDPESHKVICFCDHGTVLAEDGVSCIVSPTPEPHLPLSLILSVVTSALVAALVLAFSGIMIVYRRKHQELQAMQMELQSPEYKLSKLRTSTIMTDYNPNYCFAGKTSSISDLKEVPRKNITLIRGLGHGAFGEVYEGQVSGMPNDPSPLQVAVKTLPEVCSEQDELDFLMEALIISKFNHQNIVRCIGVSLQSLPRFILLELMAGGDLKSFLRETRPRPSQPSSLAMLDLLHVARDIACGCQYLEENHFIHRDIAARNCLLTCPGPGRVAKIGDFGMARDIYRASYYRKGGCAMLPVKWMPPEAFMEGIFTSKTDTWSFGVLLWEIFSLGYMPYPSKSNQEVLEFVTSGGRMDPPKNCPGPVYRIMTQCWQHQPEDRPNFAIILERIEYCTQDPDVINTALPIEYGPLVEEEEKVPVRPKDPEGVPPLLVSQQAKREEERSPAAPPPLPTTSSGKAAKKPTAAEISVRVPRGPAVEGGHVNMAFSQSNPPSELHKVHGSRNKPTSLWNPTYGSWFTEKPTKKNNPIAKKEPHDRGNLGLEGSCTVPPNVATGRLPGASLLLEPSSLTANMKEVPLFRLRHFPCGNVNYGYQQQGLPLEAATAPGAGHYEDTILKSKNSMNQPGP
Serine/threonine-protein kinase Chk1 (Homo sapiens), sequence (O14757 whole entry): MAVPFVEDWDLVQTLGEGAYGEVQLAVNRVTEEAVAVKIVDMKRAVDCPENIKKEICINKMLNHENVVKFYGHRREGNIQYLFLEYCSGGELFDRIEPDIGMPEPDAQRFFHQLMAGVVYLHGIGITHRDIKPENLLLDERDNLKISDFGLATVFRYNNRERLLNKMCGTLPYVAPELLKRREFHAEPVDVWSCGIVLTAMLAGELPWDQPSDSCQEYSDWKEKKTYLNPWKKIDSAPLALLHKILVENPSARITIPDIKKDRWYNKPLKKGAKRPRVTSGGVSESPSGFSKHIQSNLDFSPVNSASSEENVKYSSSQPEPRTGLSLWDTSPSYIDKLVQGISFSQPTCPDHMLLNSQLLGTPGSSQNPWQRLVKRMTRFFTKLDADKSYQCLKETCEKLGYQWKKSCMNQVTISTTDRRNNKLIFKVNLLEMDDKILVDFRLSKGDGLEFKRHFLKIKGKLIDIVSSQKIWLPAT
Receptor-type tyrosine-protein kinase FLT3 (Homo sapiens), sequence (P36888 whole entry): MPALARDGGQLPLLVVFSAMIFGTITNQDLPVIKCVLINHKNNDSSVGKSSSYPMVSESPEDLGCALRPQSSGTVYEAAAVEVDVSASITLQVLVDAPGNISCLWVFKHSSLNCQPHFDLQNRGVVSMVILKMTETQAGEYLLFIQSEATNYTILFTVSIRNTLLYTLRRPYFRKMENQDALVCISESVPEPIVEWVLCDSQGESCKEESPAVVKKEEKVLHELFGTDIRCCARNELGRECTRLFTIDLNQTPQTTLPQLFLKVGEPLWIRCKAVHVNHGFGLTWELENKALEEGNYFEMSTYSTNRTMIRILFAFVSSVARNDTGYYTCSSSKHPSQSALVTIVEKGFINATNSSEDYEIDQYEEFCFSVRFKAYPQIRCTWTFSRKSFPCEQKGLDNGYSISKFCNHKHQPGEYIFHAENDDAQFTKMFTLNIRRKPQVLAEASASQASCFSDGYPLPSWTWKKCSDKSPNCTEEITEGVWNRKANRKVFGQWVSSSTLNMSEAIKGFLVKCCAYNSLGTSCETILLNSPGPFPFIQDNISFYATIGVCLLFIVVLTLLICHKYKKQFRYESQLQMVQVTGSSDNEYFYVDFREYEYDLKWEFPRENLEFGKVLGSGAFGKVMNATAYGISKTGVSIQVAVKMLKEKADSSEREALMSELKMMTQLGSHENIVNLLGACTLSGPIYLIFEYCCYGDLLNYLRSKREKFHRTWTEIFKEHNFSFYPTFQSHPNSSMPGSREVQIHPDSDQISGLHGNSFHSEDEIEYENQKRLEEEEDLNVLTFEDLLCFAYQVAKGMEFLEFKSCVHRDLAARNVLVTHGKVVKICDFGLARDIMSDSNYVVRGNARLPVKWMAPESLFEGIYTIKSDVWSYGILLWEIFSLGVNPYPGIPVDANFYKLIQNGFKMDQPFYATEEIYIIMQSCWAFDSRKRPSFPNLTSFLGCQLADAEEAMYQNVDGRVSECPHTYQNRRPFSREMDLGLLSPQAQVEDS
Epidermal growth factor receptor (Homo sapiens), sequence (P00533 whole entry): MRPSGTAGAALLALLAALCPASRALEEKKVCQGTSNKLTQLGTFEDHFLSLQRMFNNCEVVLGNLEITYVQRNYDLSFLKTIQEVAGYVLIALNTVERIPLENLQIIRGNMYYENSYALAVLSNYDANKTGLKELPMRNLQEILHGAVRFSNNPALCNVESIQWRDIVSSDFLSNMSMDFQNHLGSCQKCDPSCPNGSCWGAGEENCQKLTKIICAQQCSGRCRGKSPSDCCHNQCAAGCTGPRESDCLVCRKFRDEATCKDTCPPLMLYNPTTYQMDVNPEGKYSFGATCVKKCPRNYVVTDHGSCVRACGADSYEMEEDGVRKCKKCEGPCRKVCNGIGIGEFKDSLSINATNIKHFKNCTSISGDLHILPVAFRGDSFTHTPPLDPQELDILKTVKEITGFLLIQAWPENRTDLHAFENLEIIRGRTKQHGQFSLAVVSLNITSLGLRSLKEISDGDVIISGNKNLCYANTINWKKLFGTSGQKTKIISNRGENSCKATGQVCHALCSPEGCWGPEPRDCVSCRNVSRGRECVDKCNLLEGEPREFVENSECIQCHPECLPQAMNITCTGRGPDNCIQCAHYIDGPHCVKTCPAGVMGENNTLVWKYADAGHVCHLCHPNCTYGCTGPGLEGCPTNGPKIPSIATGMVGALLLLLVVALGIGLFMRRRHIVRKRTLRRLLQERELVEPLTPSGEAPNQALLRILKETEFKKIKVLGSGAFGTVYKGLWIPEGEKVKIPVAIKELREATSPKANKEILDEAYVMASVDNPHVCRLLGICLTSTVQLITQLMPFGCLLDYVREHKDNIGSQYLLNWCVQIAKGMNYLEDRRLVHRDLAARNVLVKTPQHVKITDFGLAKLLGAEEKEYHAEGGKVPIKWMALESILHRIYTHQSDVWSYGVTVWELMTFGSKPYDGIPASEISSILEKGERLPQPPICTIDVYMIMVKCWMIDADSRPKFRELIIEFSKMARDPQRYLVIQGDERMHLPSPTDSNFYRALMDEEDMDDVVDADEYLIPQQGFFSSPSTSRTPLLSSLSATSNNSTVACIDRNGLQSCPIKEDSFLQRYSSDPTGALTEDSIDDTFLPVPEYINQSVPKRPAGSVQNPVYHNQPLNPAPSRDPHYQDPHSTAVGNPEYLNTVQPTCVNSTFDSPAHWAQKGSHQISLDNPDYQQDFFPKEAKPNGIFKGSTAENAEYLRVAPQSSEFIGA
Dual specificity mitogen-activated protein kinase kinase 1 (Homo sapiens), sequence (Q02750 whole entry): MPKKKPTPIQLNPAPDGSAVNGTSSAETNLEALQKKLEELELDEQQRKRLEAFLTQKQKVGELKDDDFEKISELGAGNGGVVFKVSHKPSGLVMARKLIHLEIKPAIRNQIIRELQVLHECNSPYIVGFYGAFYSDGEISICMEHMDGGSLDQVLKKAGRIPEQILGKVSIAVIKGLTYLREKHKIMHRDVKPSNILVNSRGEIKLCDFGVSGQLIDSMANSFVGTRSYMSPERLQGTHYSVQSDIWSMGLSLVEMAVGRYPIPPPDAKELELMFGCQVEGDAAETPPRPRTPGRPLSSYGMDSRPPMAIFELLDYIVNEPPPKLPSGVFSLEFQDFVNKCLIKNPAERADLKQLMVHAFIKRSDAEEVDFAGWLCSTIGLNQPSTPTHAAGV
Mitogen-activated protein kinase 1 (Homo sapiens), sequence (P28482 whole entry): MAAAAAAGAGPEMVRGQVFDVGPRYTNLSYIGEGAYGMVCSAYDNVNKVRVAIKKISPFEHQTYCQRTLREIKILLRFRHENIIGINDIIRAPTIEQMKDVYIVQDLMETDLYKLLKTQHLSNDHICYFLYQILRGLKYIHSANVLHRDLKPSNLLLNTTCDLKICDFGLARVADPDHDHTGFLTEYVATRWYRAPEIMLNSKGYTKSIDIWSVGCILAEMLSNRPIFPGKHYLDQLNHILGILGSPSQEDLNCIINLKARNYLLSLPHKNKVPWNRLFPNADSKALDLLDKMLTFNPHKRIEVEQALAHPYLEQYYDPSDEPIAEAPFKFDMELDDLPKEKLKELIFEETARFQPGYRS

C[C@H](O)CNc1nccc(-n2ccnc2-c2ccc(NC(=O)Nc3cccc(Cl)c3)cc2)n1
GI50 [1]: 4.99 µM
GI50 [2]: 3.19 µM

C[C@H](O)CNc1nccc(-n2ccnc2-c2ccc(NC(=O)Nc3ccc(Cl)c(Cl)c3)cc2)n1
GI50 [1]: 2.45 µM
GI50 [2]: 17.8 µM

C[C@H](O)CNc1nccc(-n2ccnc2-c2ccc(NC(=O)Nc3cccc(C(F)(F)F)c3)cc2)n1
GI50 [1]: 12.9 µM
GI50 [2]: 7.19 µM

C[C@H](O)CNc1nccc(-n2ccnc2-c2ccc(NC(=O)c3ncc(-c4ccncc4)s3)cc2)n1
GI50 [1]: > 100 µM
GI50 [2]: 139 µM

C[C@H](O)CNc1nccc(-n2ccnc2-c2cccc(NC(=O)Nc3ccc(Cl)c(Cl)c3)c2)n1
GI50 [1]: 0.65 µM
RatioGI50 [3]: 5
GI50 [2]: 5.93 µM

Cc1cn(-c2cc(C(=O)Nc3cccc(-c4nccn4-c4ccnc(NC[C@H](C)O)n4)c3)cc(C(F)(F)F)c2)cn1
GI50 [1]: 3.49 µM
RatioGI50 [3]: 5
GI50 [2]: 6.72 µM

COc1ccc(-c2cc(C(=O)Nc3cccc(-c4nccn4-c4ccnc(NC[C@H](C)O)n4)c3)co2)cc1
GI50 [1]: 22.3 µM
RatioGI50 [3]: 5
GI50 (A375P): inactive

C[C@H](O)CNc1nccc(-n2ccnc2-c2cccc(NC(=O)c3ccc(Cl)c(C(F)(F)F)c3)c2)n1
inhibition [4]: < 0%
inhibition [5]: 99%
inhibition [6]: 7.6%
inhibition [7]: 5.1%
GI50 [1]: 0.62 µM
inhibition [8]: < 0%
inhibition [9]: < 0%
inhibition [10]: 9.4%
inhibition [11]: 2.4%
inhibition [12]: 0.21%
inhibition [13]: < 0%
RatioGI50 [3]: 5
inhibition [14]: 0%
inhibition [15]: 1.1%
inhibition [16]: < 0%
inhibition [17]: 3.6%
inhibition [18]: 17%
inhibition [19]: 0.19%
inhibition [20]: 5%
inhibition [21]: 14%
inhibition [22]: 82%
inhibition [23]: 10%
inhibition [24]: 21%
inhibition [25]: 1.7%
GI50 [2]: 4.49 µM
inhibition [26]: 5.9%
inhibition [27]: 89%
inhibition [28]: 1.5%
inhibition [29]: 0.8%
inhibition [30]: < 0%
inhibition [31]: 13%
inhibition [32]: 21%
inhibition [33]: 6.8%

C[C@H](O)CNc1nccc(-n2ccnc2-c2cccc(NC(=O)c3coc(-c4cc(C(F)(F)F)ccc4Cl)c3)c2)n1
GI50 (WM3629): inactive
RatioGI50 [3]: 5

C[C@H](O)CNc1nccc(-n2ccnc2-c2ccc(NC(=O)c3ccc(N4CCOCC4)c(C(F)(F)F)c3)cc2)n1
GI50 [1]: > 100 µM
GI50 [2]: > 100 µM

C[C@H](O)CNc1nccc(-n2ccnc2-c2cccc(NC(=O)Nc3ccc(Cl)c(C(F)(F)F)c3)c2)n1
GI50 [1]: > 100 µM
RatioGI50 [3]: 5
GI50 [2]: 58.2 µM

C[C@H](O)CNc1nccc(-n2ccnc2-c2cccc(NC(=O)Nc3cccc(C(F)(F)F)c3)c2)n1
GI50 [1]: 7.86 µM
RatioGI50 [3]: 5
GI50 [2]: 19.2 µM

C[C@H](O)CNc1nccc(-n2ccnc2-c2cccc(NC(=O)Nc3ccc(N4CCOCC4)c(C(F)(F)F)c3)c2)n1
GI50 [1]: 3.28 µM
RatioGI50 [3]: 5
GI50 [2]: 34.6 µM

C[C@H](O)CNc1nccc(-n2ccnc2-c2ccc(NC(=O)c3coc(-c4cc(C(F)(F)F)ccc4Cl)c3)cc2)n1
GI50 [1]: > 100 µM
GI50 [2]: 2.23 µM

C[C@H](O)CNc1nccc(-n2ccnc2-c2ccc(NC(=O)Nc3ccc(Cl)c(C(F)(F)F)c3)cc2)n1
GI50 [1]: 4.43 µM
GI50 [2]: 10.1 µM

C[C@H](O)CNc1nccc(-n2ccnc2-c2ccc(NC(=O)c3cc(-c4ccc(Cl)cc4)on3)cc2)n1
GI50 [1]: > 100 µM
GI50 [2]: > 100 µM

COc1ccc(-c2cc(C(=O)Nc3ccc(-c4nccn4-c4ccnc(NC[C@H](C)O)n4)cc3)co2)cc1
GI50 [1]: > 100 µM
inhibition of growth at 8.05 µM [34]: < 66%
GI50 [2]: 8.05 µM

C[C@H](O)CNc1nccc(-n2ccnc2-c2cccc(NC(=O)c3cccc(C(F)(F)F)c3)c2)n1
GI50 (WM3629): inactive
RatioGI50 [3]: 5
GI50 (A375P): inactive

C[C@H](O)CNc1nccc(-n2ccnc2-c2cccc(NC(=O)c3cc(-c4ccc(Cl)cc4)on3)c2)n1
GI50 [1]: > 100 µM
RatioGI50 [3]: 5
inhibition of growth at 164 µM [35]: < 66%
GI50 [2]: 164 µM

C[C@H](O)CNc1nccc(-n2ccnc2-c2cccc(NC(=O)c3ncc(-c4ccncc4)s3)c2)n1
GI50 [1]: 13.8 µM
RatioGI50 [3]: 5
GI50 [2]: > 100 µM

C[C@H](O)CNc1nccc(-n2ccnc2-c2ccc(NC(=O)c3ccc(Cl)c(C(F)(F)F)c3)cc2)n1
GI50 [1]: > 100 µM
GI50 [2]: 79.2 µM

C[C@H](O)CNc1nccc(-n2ccnc2C(=O)c2ccc(NC(=O)c3ccc(Cl)c(C(F)(F)F)c3)cc2)n1
GI50 [1]: 1.37 µM
GI50 [2]: 2.51 µM

C[C@H](O)CNc1nccc(-n2ccnc2-c2cccc(NC(=O)Nc3cccc(Cl)c3)c2)n1
GI50 [1]: > 100 µM
RatioGI50 [3]: 5
GI50 [2]: 85.8 µM

C[C@H](O)CNc1nccc(-n2ccnc2-c2cccc(NC(=O)c3ccc(N4CCOCC4)c(C(F)(F)F)c3)c2)n1
GI50 [1]: 7.37 µM
RatioGI50 [3]: 5
GI50 [2]: 28.3 µM

Cc1ccc2nc(NC(=O)Nc3cccc(-c4nccn4-c4ccnc(NC[C@H](C)O)n4)c3)sc2c1
GI50 [1]: 4.54 µM
RatioGI50 [3]: 5
GI50 [2]: 19.4 µM

C[C@H](O)CNc1nccc(-n2ccnc2C(=O)c2ccc(NC(=O)Nc3ccc(Cl)c(C(F)(F)F)c3)cc2)n1
GI50 [1]: 3.51 µM
GI50 [2]: 9.29 µM

C[C@H](O)CNc1nccc(-n2ccnc2-c2ccc(NC(=O)c3cc(N4CCOCC4)cc(C(F)(F)F)c3)cc2)n1
GI50 [1]: 2.25 µM
GI50 [2]: 35.6 µM

C[C@H](O)CNc1nccc(-n2ccnc2-c2cccc(NC(=O)c3cc(N4CCN(C)CC4)cc(C(F)(F)F)c3)c2)n1
GI50 [1]: 9.13 µM
RatioGI50 [3]: 5
GI50 [2]: 10.4 µM

CNC(=O)c1cc(Oc2ccc(NC(=O)Nc3ccc(Cl)c(C(F)(F)F)c3)cc2)ccn1 [SORAFENIB]
GI50 [1]: 0.78 µM
GI50 [2]: 5.58 µM
